I50 and IC50 data for five compounds are collected here from ChEMBL document CHEMBL1121525, “Folate analogues altered in the C9--N10 bridge region. 14. 11-Oxahomofolic acid, a potential antitumor agent” (J Med Chem, 1980).

Each structure is given as a SMILES string. Converted amounts (≈) assume the structure as drawn.

Type in all cases: functional, organism-based
The subject of assay [1] is Lacticaseibacillus casei. In words: Compound was measured for the 50% growth inhibition of Lactobacillus casei MTX resistant microorganism. As to conditions: for IC50: Lacticaseibacillus casei, read-out: I50. Put shortly:
(§1)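 Drug solution concentrations were set either by weight or by UV absorbance at pH 7.4, using extinction coefficients of 9600 at 270 nm or 10 250 at 301 nm. The 7,8-dihydro form was made by treating the potassium salt with excess sodium dithionite at room temperature. The tetrahydro forms came from catalytic or enzymatic reduction.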

The test system of assay [2] is Enterococcus faecium. The assay is described as follows: Compound was measured for the 50% growth inhibition of Streptococcus faecium ATCC 8043 microorganism. Particulars: for IC50: Enterococcus faecium, ATCC 8043, read-out: I50. The method, boiled down: (§2)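 Growth-inhibition test. The reduced test forms were quantified by UV absorbance at pH 7.4 using a molar absorptivity at 270 or 301 nm. Other forms were quantified by weight. The 7,8-dihydro form was made by excess sodium dithionite reduction of the aqueous potassium salt at room temperature.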

Assay [3] deals with Enterococcus faecium. In words: Compound was measured for the 50% growth inhibition of Streptococcus faecium MTX resistant microorganism. Particulars: for IC50: Enterococcus faecium, read-out: I50. The method, boiled down: as §2
The subject of assay [4] is Lacticaseibacillus casei. In words: Compound was measured for the 50% growth inhibition of Lactobacillus casei ATCC 7469 microorganism. Particulars: for IC50: Lacticaseibacillus casei, ATCC 7469, read-out: I50. Put shortly:
as §1

For the compound `Nc1nc(O)c2c(n1)NCC(CCOc1ccc(C(=O)NC(CCC(=O)O)C(=O)O)cc1)N2` (racemic), the I50 was 19 ng/mL in the assay with Lacticaseibacillus casei [1], 0.7 ng/mL in the assay on Enterococcus faecium [2], 50 ng/mL in the assay with Enterococcus faecium [3] and 10 ng/mL with Lacticaseibacillus casei [4].

On to `Nc1nc(O)c2nc(CCOc3ccc(C(=O)NC(CCC(=O)O)C(=O)O)cc3)cnc2n1` (stereo not drawn), for which the IC50 is 1000 ng/mL (≈ 2.19 µM) in the assay with Lacticaseibacillus casei [1], 14 ng/mL (≈ 0.0307 µM) in the assay on Enterococcus faecium [2], 260 ng/mL (≈ 0.57 µM) with Enterococcus faecium [3] and 320 ng/mL (≈ 0.701 µM) in the assay on Lacticaseibacillus casei [4].

In the case of `Nc1nc(O)c2c(n1)NCC(CCOc1ccc(C(=O)NC(CCC(=O)O)C(=O)O)cc1)=N2` (stereo not drawn), the IC50 in the assay with Lacticaseibacillus casei [1] was determined as 700 ng/mL (≈ 1.53 µM); with Lacticaseibacillus casei [4], 240 ng/mL (≈ 0.524 µM).

The compound `CN(Cc1cnc2nc(N)nc(N)c2n1)c1ccc(C(=O)N[C@@H](CCC(=O)O)C(=O)O)cc1` [METHOTREXATE] yielded an I50 in the assay with Lacticaseibacillus casei [1] greater than 500000 ng/mL. The figures for the IC50 in the assay with Enterococcus faecium [2], in the assay on Enterococcus faecium [3] and with Lacticaseibacillus casei [4] were 0.05 ng/mL (≈ 0.00011 µM), 3500 ng/mL (≈ 7.7 µM) and 0.07 ng/mL (≈ 0.000154 µM), respectively.

As to `Nc1nc(O)c2c(n1)NCC(CCOc1ccc(C(=O)NC(CCC(=O)O)C(=O)O)cc1)N2` (stereo in doubt), the I50 with Lacticaseibacillus casei [1] was 64 ng/mL; in the assay with Enterococcus faecium [2], 9 ng/mL; in the assay on Enterococcus faecium [3], greater than 200 ng/mL; in the assay on Lacticaseibacillus casei [4] it was 56 ng/mL.
